Assays:
[1] = biological target: T1, Amine oxidase [flavin-containing] A (Homo sapiens, UniProt P21397); assay: Inhibition of human recombinant MAOA expressed in baculovirus-infected BTI insect cells assessed as conversion of p-tyramine into p-hydroxyphenyl-acetaldehyde at 100 uM after 15 mins by fluorimetric assay; conditions: 0.25 h
T1 sequence (P21397 whole entry): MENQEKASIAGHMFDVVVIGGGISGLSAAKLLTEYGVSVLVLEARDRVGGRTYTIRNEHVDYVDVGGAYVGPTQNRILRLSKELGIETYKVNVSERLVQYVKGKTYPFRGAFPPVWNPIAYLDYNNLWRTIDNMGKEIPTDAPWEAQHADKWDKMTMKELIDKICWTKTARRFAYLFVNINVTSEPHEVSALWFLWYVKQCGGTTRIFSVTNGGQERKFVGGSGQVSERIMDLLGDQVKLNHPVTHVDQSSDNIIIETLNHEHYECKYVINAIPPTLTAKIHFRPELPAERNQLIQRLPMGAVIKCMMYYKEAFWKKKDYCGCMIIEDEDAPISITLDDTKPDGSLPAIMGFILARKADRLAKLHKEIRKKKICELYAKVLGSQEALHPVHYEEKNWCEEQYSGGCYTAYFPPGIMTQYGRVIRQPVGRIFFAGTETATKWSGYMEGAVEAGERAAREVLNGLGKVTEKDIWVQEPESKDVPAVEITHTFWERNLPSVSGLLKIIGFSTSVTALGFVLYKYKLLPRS
Summary of the method: (§1)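 Recombinant hMAO-A or hMAO-B was adjusted to the same velocity (165 pmol p-tyramine/min; specific activity 150 nmol/min/mg for A, 22 for B). Enzyme and drug in 0.05 M sodium phosphate pH 7.4 were preincubated 15 min at 37 °C. Amplex Red, 1 U/mL HRP and 1 mM p-tyramine (final) were added, and resorufin fluorescence was read at 37 °C. Values were background-subtracted against enzyme-free blanks with vehicle controls.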

[2] = biological target: T2, Amine oxidase [flavin-containing] B (Homo sapiens, UniProt P27338); assay: Inhibition of human recombinant MAOB expressed in baculovirus-infected BTI insect cells assessed as using transformed p-tyramine at 100 uM after 15 mins by fluorimetric assay; conditions: 0.25 h; summary of the method: as §1
T2 sequence (P27338 whole entry): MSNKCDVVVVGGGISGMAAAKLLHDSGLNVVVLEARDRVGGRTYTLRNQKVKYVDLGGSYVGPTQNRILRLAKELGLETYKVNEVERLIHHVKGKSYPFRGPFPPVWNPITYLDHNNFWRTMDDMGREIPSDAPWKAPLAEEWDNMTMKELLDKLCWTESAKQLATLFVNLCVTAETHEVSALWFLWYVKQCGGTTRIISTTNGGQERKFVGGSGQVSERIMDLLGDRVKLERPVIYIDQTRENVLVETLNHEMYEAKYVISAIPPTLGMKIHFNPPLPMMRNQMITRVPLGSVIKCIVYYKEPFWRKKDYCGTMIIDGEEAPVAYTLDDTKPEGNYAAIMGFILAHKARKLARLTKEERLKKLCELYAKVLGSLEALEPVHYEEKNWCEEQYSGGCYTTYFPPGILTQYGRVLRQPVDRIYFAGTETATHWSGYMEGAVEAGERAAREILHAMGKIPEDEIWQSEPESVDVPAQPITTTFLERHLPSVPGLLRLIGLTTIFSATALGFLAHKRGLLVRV

Homo sapiens = species on record: Homo sapiens; assay: Selectivity index, ratio of IC50 for human recombinant MAOA to IC50 for human recombinant MAOB
Summary of the method: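 The index is IC50(MAO-A)/IC50(MAO-B) from the fluorimetric Amplex Red/p-tyramine assay on recombinant human isoforms.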

[3] = biological target: T2, Amine oxidase [flavin-containing] B; assay: Inhibition of human recombinant MAOB expressed in baculovirus-infected BTI insect cells assessed as using transformed p-tyramine after 15 mins by fluorimetric assay; format: single protein

SMILES | inhibition (INH) [1] | inhibition (INH) [2] | Ratio IC50 (Homo sapiens) | IC50 [3]
COc1ccc(-c2c(O)c3cc(Cl)ccc3oc2=O)cc1 | Not Active | Not Active | – | –
COc1ccc(-c2c(O)c3cc(C)ccc3oc2=O)cc1 | Not Active | – | > 3.1 | 32 µM
COc1ccc(-c2c(O)c3ccccc3oc2=O)cc1Cl | Not Active | – | – | –
COc1ccc(-c2c(O)c3cc(C)ccc3oc2=O)cc1Cl | Not Active | – | > 2.3 | 42.7 µM
COc1ccc(-c2c(O)c3cc(Cl)ccc3oc2=O)cc1Cl | Not Active | – | > 36 | 2.79 µM
O=c1oc2ccccc2c(O)c1-c1ccccc1 | Not Active | Not Active | – | –
COc1ccc(-c2c(O)c3ccccc3oc2=O)cc1 | Not Active | – | > 1.4 | 69.6 µM
